# ChEMBL document CHEMBL1140087, “Synthesis and structure-activity relationship studies of cytotoxic ester and ether anhydrovinblastine derivatives” (J Nat Prod, 2008)
# Key:
# [1] = tested on: A549; experiment: Cytotoxicity against human A549 cells after 72 hrs by SRB assay; format: functional, cell-based; conditions: A549, 72 h
# Procedure, shortened: (§1)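 Ditartrate salts tested. ATCC cells seeded at 6000/well, attached overnight, then exposed in triplicate to graded concentrations at 37 °C for 72 h. Fixed with 10% trichloroacetic acid for 60 min at 4 °C, stained with 0.4% w/v SRB in 1% acetic acid for 15 min, dye solubilised in Tris buffer, A515 read. IC50 for 50% growth inhibition by Logit method. Anhydrovinblastine as positive control.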
# [2] = tested on: HeLa; experiment: Cytotoxicity against human HeLa cells after 72 hrs by SRB assay; format: functional, cell-based; procedure, shortened: as §1
SMILES,IC50 [1] [nM],IC50 [2] [nM]
CCC1=C[C@@H]2CN(CCc3c([nH]c4ccccc34)[C@@](C(=O)OC)(c3cc4c(cc3OC)N(C)[C@H]3[C@@](O)(COC(=O)c5ccc(OC)cc5)[C@H](OC(C)=O)[C@]5(CC)C=CCN6CC[C@]43[C@@H]65)C2)C1,29.7,151
CCC1=C[C@@H]2CN(CCc3c([nH]c4ccccc34)[C@@](C(=O)OC)(c3cc4c(cc3OC)N(C)[C@H]3[C@@](O)(COC(=O)c5ccc(Cl)cc5)[C@H](OC(C)=O)[C@]5(CC)C=CCN6CC[C@]43[C@@H]65)C2)C1,56.7,102
CCC1=C[C@@H]2CN(CCc3c([nH]c4ccccc34)[C@@](C(=O)OC)(c3cc4c(cc3OC)N(C)[C@H]3[C@@](O)(COC(=O)C(C)C)[C@H](OC(C)=O)[C@]5(CC)C=CCN6CC[C@]43[C@@H]65)C2)C1,59.9,87.5
CCC1=C[C@@H]2CN(CCc3c([nH]c4ccccc34)[C@@](C(=O)OC)(c3cc4c(cc3OC)N(C)[C@H]3[C@@](O)(COC(=O)c5ccccc5OC)[C@H](OC(C)=O)[C@]5(CC)C=CCN6CC[C@]43[C@@H]65)C2)C1,14.2,154
CCC1=C[C@@H]2CN(CCc3c([nH]c4ccccc34)[C@@](C(=O)OC)(c3cc4c(cc3OC)N(C)[C@H]3[C@@](O)(COC(=O)CC(C)C)[C@H](OC(C)=O)[C@]5(CC)C=CCN6CC[C@]43[C@@H]65)C2)C1,70.3,175
CCCCOC[C@@]1(O)[C@H](OC(C)=O)[C@]2(CC)C=CCN3CC[C@@]4(c5cc([C@@]6(C(=O)OC)C[C@@H]7C=C(CC)CN(CCc8c6[nH]c6ccccc86)C7)c(OC)cc5N(C)[C@@H]14)[C@@H]32,422,422
CCC1=C[C@@H]2CN(CCc3c([nH]c4ccccc34)[C@@](C(=O)OC)(c3cc4c(cc3OC)N(C)[C@H]3[C@@](O)(COC(=O)c5ccc([N+](=O)[O-])cc5)[C@H](OC(C)=O)[C@]5(CC)C=CCN6CC[C@]43[C@@H]65)C2)C1,52.3,169
CCOC[C@@]1(O)[C@H](OC(C)=O)[C@]2(CC)C=CCN3CC[C@@]4(c5cc([C@@]6(C(=O)OC)C[C@@H]7C=C(CC)CN(CCc8c6[nH]c6ccccc86)C7)c(OC)cc5N(C)[C@@H]14)[C@@H]32,98,220
CCC1=C[C@@H]2CN(CCc3c([nH]c4ccccc34)[C@@](C(=O)OC)(c3cc4c(cc3OC)N(C)[C@H]3[C@@](O)(COCc5ccc(OC)cc5)[C@H](OC(C)=O)[C@]5(CC)C=CCN6CC[C@]43[C@@H]65)C2)C1,702,409
CCC1=C[C@@H]2CN(CCc3c([nH]c4ccccc34)[C@@](C(=O)OC)(c3cc4c(cc3OC)N(C)[C@H]3[C@@](O)(COC(=O)Cc5ccccc5)[C@H](OC(C)=O)[C@]5(CC)C=CCN6CC[C@]43[C@@H]65)C2)C1,67.4,272
CCC1=C[C@@H]2CN(CCc3c([nH]c4ccccc34)[C@@](C(=O)OC)(c3cc4c(cc3OC)N(C)[C@H]3[C@@](O)(COC(C)=O)[C@H](OC(C)=O)[C@]5(CC)C=CCN6CC[C@]43[C@@H]65)C2)C1,38.2,35.3
CCC(=O)OC[C@@]1(O)[C@H](OC(C)=O)[C@]2(CC)C=CCN3CC[C@@]4(c5cc([C@@]6(C(=O)OC)C[C@@H]7C=C(CC)CN(CCc8c6[nH]c6ccccc86)C7)c(OC)cc5N(C)[C@@H]14)[C@@H]32,39.1,62.1
CCC1=C[C@@H]2CN(CCc3c([nH]c4ccccc34)[C@@](C(=O)OC)(c3cc4c(cc3OC)N(C)[C@H]3[C@@](O)(COC(=O)C(C)(C)C)[C@H](OC(C)=O)[C@]5(CC)C=CCN6CC[C@]43[C@@H]65)C2)C1,181,96
CCCOC[C@@]1(O)[C@H](OC(C)=O)[C@]2(CC)C=CCN3CC[C@@]4(c5cc([C@@]6(C(=O)OC)C[C@@H]7C=C(CC)CN(CCc8c6[nH]c6ccccc86)C7)c(OC)cc5N(C)[C@@H]14)[C@@H]32,401,398
CCC1=C[C@@H]2CN(CCc3c([nH]c4ccccc34)[C@@](C(=O)OC)(c3cc4c(cc3OC)N(C)[C@H]3[C@@](O)(COC(=O)c5ccccc5)[C@H](OC(C)=O)[C@]5(CC)C=CCN6CC[C@]43[C@@H]65)C2)C1,25.4,35.6
CCC1=C[C@@H]2CN(CCc3c([nH]c4ccccc34)[C@@](C(=O)OC)(c3cc4c(cc3OC)N(C)[C@H]3[C@@](O)(COC(=O)C5CC5)[C@H](OC(C)=O)[C@]5(CC)C=CCN6CC[C@]43[C@@H]65)C2)C1,47.9,38.1
C=CCOC[C@@]1(O)[C@H](OC(C)=O)[C@]2(CC)C=CCN3CC[C@@]4(c5cc([C@@]6(C(=O)OC)C[C@@H]7C=C(CC)CN(CCc8c6[nH]c6ccccc86)C7)c(OC)cc5N(C)[C@@H]14)[C@@H]32,124,162
CCC1=C[C@@H]2CN(CCc3c([nH]c4ccccc34)[C@@](C(=O)OC)(c3cc4c(cc3OC)N(C)[C@H]3[C@@](O)(COC(=O)c5ccccc5Cl)[C@H](OC(C)=O)[C@]5(CC)C=CCN6CC[C@]43[C@@H]65)C2)C1,40.5,147
